One assay has as its system PC-3. As to the kind of experiment: Growth inhibition of human PC3 cells measured after 72 hrs by Celltiter-Glo reagent based assay. The following applies: PC-3, 72 h. The class given is functional.
The next assay relates to REH. In words: Growth inhibition of human REH cells measured after 72 hrs by CellTiter-Glo reagent based assay. The class given is functional, cell-based. An outline of the steps: (§1)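 Cell line sources: Raji is a Burkitt's lymphoma line (FAB L3); Jurkat E6-1 is an acute T-cell leukemia line; REH is a patient-derived precursor B-cell ALL line expressing only wild-type MLL and wild-type AF4; 697 was established from bone marrow of children with relapsed ALL; CPC300 derives from a mouse model of choroid plexus carcinoma.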

The next assay relates to MDA-MB-231. In words: Growth inhibition of human MDA-MB-231 cells measured after 96 hrs by Celltiter-Glo reagent based assay. The class given is functional. The following applies: MDA-MB-231, 96 h.
The test system of the next assay is HT-29. As to the kind of experiment: Growth inhibition of human HT-29 cells measured after 72 hrs by Celltiter-Glo reagent based assay. It counts as functional. The following applies: HT-29, 72 h.
Another assay deals with Raji. In words: Growth inhibition of human Raji cells measured after 72 hrs by Celltiter-Glo reagent based assay. It counts as functional, cell-based. A digest of the protocol:
as §1

The subject of a further assay is 697. As to the kind of experiment: Growth inhibition of human 697 cells after 72 hrs by CellTiter-Glo reagent based assay. It counts as functional, cell-based. A digest of the protocol: as §1
Assay [1] is described as follows: Growth inhibition of mouse CPC300 cells measured after 72 hrs by Celltiter-Glo reagent based assay. The class given is functional. An outline of the steps: as §1
A short description of assay [2]: Growth inhibition of human NALM16 cells measured after 72 hrs by Celltiter-Glo reagent based assay. The class given is functional.
The subject of another assay is BJ. In words: Growth inhibition of human BJ cells after 72 hrs by CellTiter-Glo reagent based assay. The class given is cell-based.
A further assay deals with Jurkat E6.1. As to the kind of experiment: Growth inhibition of human Jurkat E6-1 cells measured after 72 hrs by Celltiter-Glo reagent based assay. It counts as functional, cell-based. An outline of the steps: as §1
The mark [3] stands for this setting: Homo sapiens, REH, 72 h, read-out: EC50.
Setting [4] is: Homo sapiens, 697, 72 h, read-out: EC50.
[5] abbreviates: Homo sapiens, Jurkat E6.1, 72 h, read-out: EC50.
Where [6] appears, read: Homo sapiens, NALM16, 72 h, read-out: EC50.
Where [7] appears, read: Homo sapiens, Raji, 72 h, read-out: EC50.

A value given as a limit tells only on which side of the number the result lay.

In the case of `CSc1ccc(/C=C2/C(C)=C(C(C)C(=O)NCCN3CCCC3)c3cc(F)ccc32)cc1` (centres undefined), the CC50 in the assay on PC-3 amounted to 5.68 µM; in the assay on MDA-MB-231, 5 µM; in the assay with HT-29, 2.03 µM. Moreover, the 50% effective concentration (EC50) was 76 µM in the assay on REH (setting [3]); “Not Active” with Raji (raji); 76 µM in the assay on 697 (setting [4]); “Not Active” in assay [1]; “Not Active” in assay [2]; above 7.57 µM in the assay with BJ. The EC50 in the assay on Jurkat E6.1 (setting [5]) was determined as 76 µM.

For the molecule `CSc1ccc(/C=C2/C(C)=C(C(C)C(=O)N(C)CCCN(C)C)c3cc(F)ccc32)cc1` (centres undefined), the cytotoxic concentration (CC50) in the assay on PC-3 was found to be 5.5 µM; with MDA-MB-231 it was 4.11 µM; in the assay with HT-29, 2.12 µM. Further, the half-maximal effective concentration (EC50) was 38 µM in the assay on REH (setting [3]); “Not Active” with Raji (raji); “Not Active” with 697 (697); “Not Active” in assay [1]; “Not Active” in assay [2]; above 7.57 µM with BJ. The EC50 entry in the assay with Jurkat E6.1 (jurkat e6.1) is listed as “Not Active”.

Turning to `CSc1ccc(/C=C2/C(C)=C(C(C)C(=O)N3CCN(CCN(C)C)CC3)c3cc(F)ccc32)cc1` (centres undefined), the half-maximal cytotoxic concentration (CC50) with PC-3 was 5.98 µM; with MDA-MB-231, 3.77 µM; in the assay on HT-29, 2.02 µM. The EC50 result with REH (reh) was “Not Active”; in the assay on Raji (raji), “Not Active”; in the assay on 697 (697), “Not Active”; in assay [1] it was “Not Active”; in assay [2] (setting [6]), 2.1 µM; in the assay with BJ, above 7.57 µM. Besides, in the assay with Jurkat E6.1 (jurkat e6.1), the EC50 result is “Not Active”.

With `CSc1ccc(/C=C2/C(C)=C(C(C)C(=O)N(CCCNC(C)C)C(C)C)c3cc(F)ccc32)cc1` (centres undefined), the CC50 worked out at 3.18 µM in the assay on PC-3, 2.91 µM in the assay on MDA-MB-231 and 1.26 µM in the assay with HT-29. In addition, the half-maximal effective concentration (EC50) result in the assay with REH (reh) was “Not Active”; with Raji (raji) it was “Not Active”; in the assay on 697 (697), “Not Active”; in assay [1], “Not Active”; in assay [2] (setting [6]), 1.5 µM; in the assay on BJ, above 7.57 µM. In the assay with Jurkat E6.1 (jurkat e6.1), the EC50 entry is listed as “Not Active”.

In the case of `CSc1ccc(/C=C2/C(C)=C(C(C)C(=O)N(CCNC(C)C)C(C)C)c3cc(F)ccc32)cc1` (centres undefined), the results for the CC50 in the assay on PC-3, with MDA-MB-231 and with HT-29 were 3.91 µM, 3.83 µM and 1.5 µM, respectively. The EC50 result was “Not Active” with REH (reh); “Not Active” in the assay with Raji (raji); “Not Active” in the assay on 697 (697); “Not Active” in assay [1]; “Not Active” in [2]; above 7.57 µM in the assay with BJ. Further, the EC50 entry with Jurkat E6.1 (jurkat e6.1) is given as “Not Active”.

`CSc1ccc(/C=C2/C(C)=C(C(C)C(=O)NCCN3CCNCC3)c3cc(F)ccc32)cc1` (centres undefined): the CC50 in the assay on PC-3 is 5.91 µM; in the assay on MDA-MB-231, 5.32 µM; in the assay on HT-29 it was 2.22 µM. The concentration giving a half-maximal response (EC50) with REH (setting [3]) is 26 µM; with Raji (setting [7]), 45 µM; with 697 (697), “Not Active”; in [1], “Not Active”; in [2], “Not Active”; with BJ, above 7.57 µM. The EC50 entry in the assay on Jurkat E6.1 (jurkat e6.1) was “Not Active”.

For the molecule `CSc1ccc(/C=C2/C(C)=C(C(C)C(=O)N3CCC[C@H]3CN3CCCC3)c3cc(F)ccc32)cc1` (some centres undefined), the 50% cytotoxic concentration (CC50) came out at 3.93 µM in the assay with PC-3, 3.57 µM with MDA-MB-231 and 0.84 µM with HT-29. Also, the EC50 is 11 µM with REH (setting [3]); “Not Active” with 697 (697); “Not Active” in [1]; “Not Active” in assay [2]; above 7.57 µM in the assay on BJ; “Not Active” with Jurkat E6.1 (jurkat e6.1).

Turning to `CCN(CCN(C)C)C(=O)C(C)C1=C(C)/C(=C/c2ccc(SC)cc2)c2ccc(F)cc21` (centres undefined), the results for the CC50 with PC-3, in the assay on MDA-MB-231 and in the assay with HT-29 were 3.54 µM, 3.18 µM and 1.13 µM, respectively. Also, the concentration giving a half-maximal response (EC50) was 10 µM in the assay on REH (setting [3]); below 0.00038 µM with Raji (setting [7]); “Not Active” with 697 (697); “Not Active” in [1]; “Not Active” in assay [2]; above 7.57 µM with BJ. In addition, the EC50 result in the assay with Jurkat E6.1 (jurkat e6.1) is “Not Active”.

On to `CCN(CC)CCCNC(=O)C(C)C1=C(C)/C(=C/c2ccc(SC)cc2)c2ccc(F)cc21` (centres undefined), for which the CC50 in the assay on PC-3 was 6.13 µM; with MDA-MB-231, 4.23 µM; in the assay on HT-29, 2.17 µM. The 50% effective concentration (EC50) entry in the assay on REH (reh) is “Not Active”; in the assay with Raji (raji), “Not Active”; in the assay with 697 (697), “Not Active”; in assay [1], “Not Active”; in assay [2], “Not Active”; in the assay on BJ it was above 7.57 µM. Also, the concentration for a half-maximal effect (EC50) result in the assay on Jurkat E6.1 (jurkat e6.1) is reported as “Not Active”.

Take `CSc1ccc(/C=C2/C(C)=C(C(C)C(=O)N3CCN(c4ccncc4)CC3)c3cc(F)ccc32)cc1` (centres undefined): the CC50 stood at 4.68 µM in the assay on PC-3, 3.95 µM in the assay on MDA-MB-231 and 2.2 µM with HT-29. Moreover, the EC50 entry in the assay with REH (reh) is “Not Active”; in the assay on Raji (raji), “Not Active”; in the assay on 697 (setting [4]) it was 76 µM; in assay [1], “Not Active”; in assay [2], “Not Active”; in the assay on BJ, above 7.57 µM. For the same molecule, the 50% effective concentration (EC50) entry in the assay on Jurkat E6.1 (jurkat e6.1) was “Not Active”.

On to `CCN(CC)CCNC(=O)C(C)C1=C(C)/C(=C/c2ccc(SC)cc2)c2ccc(F)cc21` (centres undefined), for which the CC50 in the assay with PC-3 was found to be 6.21 µM; in the assay with MDA-MB-231 it was 5.38 µM; in the assay with HT-29, 2.03 µM. For the same molecule, the EC50 in the assay with REH (setting [3]) is 14 µM; with Raji (raji), “Not Active”; with 697 (697), “Not Active”; in assay [1] it was “Not Active”; in assay [2], “Not Active”; in the assay on BJ, above 7.57 µM. Also, in the assay on Jurkat E6.1 (jurkat e6.1), the half-maximal effective concentration (EC50) entry is “Not Active”.

As to `COc1cc(/C=C2/C(C)=C(C(C)C(=O)NCc3ccccc3)c3cc(F)ccc32)cc(OC)c1OC` (centres undefined), the cytotoxic concentration (CC50) in the assay on PC-3 is 4.92 µM; with MDA-MB-231, 3.81 µM; with HT-29, 2.77 µM. In addition, the EC50 in the assay on REH (setting [3]) is 7 µM; with Raji (setting [7]), 13 µM; in the assay with 697 (setting [4]), 6.1 µM; in assay [1], “Not Active”; in assay [2] (setting [6]), 8 µM; in the assay with BJ it was above 7.57 µM. In addition, the EC50 in the assay with Jurkat E6.1 (setting [5]) amounted to 7.7 µM.

Turning to `CSc1ccc(/C=C2/C(C)=C(C(C)C(=O)NCCN(C)C)c3cc(F)ccc32)cc1` (centres undefined), the cytotoxic concentration (CC50) with PC-3 turned out to be 5.07 µM; in the assay with MDA-MB-231 it was 3.88 µM; in the assay on HT-29 it was 1.8 µM. Further, the 50% effective concentration (EC50) entry in the assay with REH (reh) was “Not Active”; in the assay with Raji (raji), “Not Active”; with 697 (697), “Not Active”; in assay [1], “Not Active”; in assay [2] (setting [6]), 76 µM; in the assay on BJ, above 7.57 µM. The EC50 result with Jurkat E6.1 (jurkat e6.1) is given as “Not Active”.

The values are drawn from ChEMBL document CHEMBL4118188, “A small diversity library of α-methyl amide analogs of sulindac for probing anticancer structure-activity relationships” (Bioorg Med Chem Lett, 2018).
